Data from the RNAGym collection of RNA variant scans (doi:10.1038/s41586-018-0170-7).

B1: tRNA (parent)
chain: GUUCCGUUGGCGUAAUGGUAACGCGUCUCCCUCCUAAGGAGAAGACUGCGGGUUCGAGUCCCGUACGGAACG

Variants of: B1
Test: yeast fitness, log relative to wild type (ln ratio); higher = fitter; tRNA-Arg(CCU), competitive growth, 37 C, 1 M NaCl
How it was run: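 A combinatorial tRNA-Arg(CCU) variant library was carried on a HIS3 centromeric plasmid in BY4742 lacking the chromosomal gene, from two independent transformations. Pools grew 4 generations in SC-HIS at 30 °C, then ~6.5 generations (~26.5 h) in SC-HIS 1M NaCl at 37 °C, with three outputs per input. Variants were counted by 125 bp paired-end Illumina sequencing. Fitness is ln of each genotype's generations (OD-scaled log2 output/input frequency, inverse-variance weighted across replicates) over the wild-type's.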

First: AUUCCUUUGGCGUAAUGGUAACGCGUCUCCCUCCUAAGGAGAAGAUUGCGGGUUCGAGUCCCGUAAGGAUUG [G1A G6U C46U C66A A70U C71U]
Second: AUUCCUUUGGCGUAAUGGUAACGCGUCUCCCUCCUAAGGAGAAGAUUGCGGGUUCGAGUCCCGUAUGGAACG [G1A G6U C46U C66U]
The “yeast fitness (ln)” value of the first is higher: -0.084 for the first, -0.0919 for the second.

Compared with AUUCCUUUGGCGUAAUGGUAACGCGUCUCCCUCCUAAGGAGAAGAUUGCGGGUUCGAGUCCCGUAAGGAACG [G1A G6U C46U C66A], AUUCCUUUGGCGUAAUGGUAACGCGUCUCCCUCCUAAGGAGAAGAUUGCGGGUUCGAGUCCCGUACGGAGUG [G1A G6U C46U A70G C71U] is lower in “yeast fitness (ln)” value: -0.0835 for the first, -0.227 for the second.

Going from AUUCCUUUGGCGUAAUGGUAACGCGUCUCCCUCCUAAGGAGAAGACUGCGGGUUCGAGUCCCGUAUGGGAUG [G1A G6U C66U A69G C71U] to AUUCCUUUGGCGUAAUGGUAACGCGUCUCCCUCCUAAGGAGAAGAUUGCGGGUUCGAGUCCCGUAUGGGGUG [G1A G6U C46U C66U A69G A70G C71U], the “yeast fitness (ln)” value rises from -0.312 to -0.216.

First: AUUCCUUUGGCGUAAUGGUAACGCGUCUCCCUCCUAAGGAGAAGACUGCGGGUUCGAGUCCCGUAAGGAUCG [G1A G6U C66A A70U]
Second: AUUCCUUUGGCGUAAUGGUAACGCGUCUCCCUCCUAAGGAGAAGACUGCGGGUUCGAGUCCCGUAAGGAGCG [G1A G6U C66A A70G]
The “yeast fitness (ln)” value of the first is higher: -0.0574 for the first, -0.196 for the second.

Compared with AUUCCUUUGGCGUAAUGGUAACGCGUUUCCCUCCUAAGGAGAAGACUGCGGGUUCGAGUCCCGUAUGGAGUG [G1A G6U C27U C66U A70G C71U], AUUCCUUUGGCGUAAUGGUAACGCGUCUCCCUCCUAAGGAGAAGACUGCGGGUUCGAGUCCCGUAAGGGAUG [G1A G6U C66A A69G C71U] is higher in “yeast fitness (ln)” value: -0.38 for the first, -0.032 for the second.

Going from AUUCCUUUGGCGUAAUGGUAACGCGUUUCCCUCCUAAGGAGAAGACUGCGGGUUCGAGUCCCGUAUGGAGCG [G1A G6U C27U C66U A70G] to AUUCCUUUGGCGUAAUGGUAACGCGUUUCCCUCCUAAGGAGAAGACUGCGGGUUCGAGUCCCGUAUGGAUCG [G1A G6U C27U C66U A70U], the “yeast fitness (ln)” value rises from -0.391 to -0.274.

Compared with AUUCCUUUGGCGUAAUGGUAACGCGUCUCCCUCCUAAGGAGAAGACUGCGGGUUCGAGUCCCGUAAGGGGUG [G1A G6U C66A A69G A70G C71U], AUUCCUUUGGCGUAAUGGUAACGCGUUUCCCUCCUAAGGAGAAGACUGCGGGUUCGAGUCCCGUAUGGGUUG [G1A G6U C27U C66U A69G A70U C71U] is lower in “yeast fitness (ln)” value: -0.17 for the first, -0.45 for the second.

First: AUUCCUUUGGCGUAAUGGUAACGCGUCUCCCUCCUAAGGAGAAGAUUGCGGGUUCGAGUCCCGUAAGGGAUG [G1A G6U C46U C66A A69G C71U]
Second: ACUCCGUUGGCGUAAUGGUAACGCGUCUCCCUCCUAAGGAGACGACUGCGGGUUCGAGUCCCGUACGGGAUG [G1A U2C A43C A69G C71U]
The “yeast fitness (ln)” value of the first is higher: -0.041 for the first, -0.202 for the second.

Compared with AUUCCUUUGGCGUAAUGGUAACGCGUCUCCCUCCUAAGGAGAAGAUUGCGGGUUCGAGUCCCGUACGGAACG [G1A G6U C46U], AUUCCUUUGGCGUAAUGGUAACGCGUCUCCCUCCUAAGGAGAAGAUUGCGGGUUCGAGUCCCGUACGGGGUG [G1A G6U C46U A69G A70G C71U] is lower in “yeast fitness (ln)” value: -0.0505 for the first, -0.216 for the second.

Going from ACUCCGUUGGCGUAAUGGUAACGCGUCUCCCUCCUAAGGAGACGACUGCGGGUUCGAGUCCCGUACGGAACG [G1A U2C A43C] to AUUCCUUUGGCGUAAUGGUAACGCGUCUCCCUCCUAAGGAGAAGACUGCGGGUUCGAGUCCCGUAUGGAAUG [G1A G6U C66U C71U], the “yeast fitness (ln)” value falls from -0.0267 to -0.425.

First: AUUCCUUUGGCGUAAUGGUAACGCGUCUCCCUCCUAAGGAGAAGAUUGCGGGUUCGAGUCCCGUACGGGAUG [G1A G6U C46U A69G C71U]
Second: AUUCCUUUGGCGUAAUGGUAACGCGUCUCCCUCCUAAGGAGAAGACUGCGGGUUCGAGUCCCGUAUGGAUCG [G1A G6U C66U A70U]
The “yeast fitness (ln)” value of the first is lower: -0.297 for the first, -0.154 for the second.

Going from AUUCCUUUGGCGUAAUGGUAACGCGUCUCCCUCCUAAGGAGAAGACUGCGGGUUCGAGUCCCGUAUGGAGCG [G1A G6U C66U A70G] to ACUCCGUUGGCGUAAUGGUAACGCGUCUCCCUCCUAAGGAGACGACUGCGGGUUCGAGUCCCGUACGGAGUG [G1A U2C A43C A70G C71U], the “yeast fitness (ln)” value rises from -0.199 to -0.011.

First: ACUCCGUUGGCGUAAUGGUAACGCGUCUCCCUCCUAAGGAGACGAUUGCGGGUUCGAGUCCCGUACGGAACG [G1A U2C A43C C46U]
Second: AUUCCUUUGGCGUAAUGGUAACGCGUCUCCCUCCUAAGGAGAAGAUUGCGGGUUCGAGUCCCGUAUGGGUCG [G1A G6U C46U C66U A69G A70U]
The “yeast fitness (ln)” value of the first is higher: -0.00932 for the first, -0.251 for the second.

First: AUUCCUUUGGCGUAAUGGUAACGCGUCUCCCUCCUAAGGAGAAGAUUGCGGGUUCGAGUCCCGUAUGGGGCG [G1A G6U C46U C66U A69G A70G]
Second: AUUCCUUUGGCGUAAUGGUAACGCGUCUCCCUCCUAAGGAGAAGACUGCGGGUUCGAGUCCCGUAAGGGUUG [G1A G6U C66A A69G A70U C71U]
The “yeast fitness (ln)” value of the first is higher: -0.205 for the first, -0.432 for the second.

Going from AUUCCUUUGGCGUAAUGGUAACGCGUCUCCCUCCUAAGGAGAAGACUGCGGGUUCGAGUCCCGUAUGGAACG [G1A G6U C66U] to AUUCCUUUGGCGUAAUGGUAACGCGUCUCCCUCCUAAGGAGAAGACUGCGGGUUCGAGUCCCGUAAGGAACG [G1A G6U C66A], the “yeast fitness (ln)” value rises from -0.126 to -0.0927.

Going from AUUCCUUUGGCGUAAUGGUAACGCGUCUCCCUCCUAAGGAGAAGAUUGCGGGUUCGAGUCCCGUAAGGAUCG [G1A G6U C46U C66A A70U] to AUUCCUUUGGCGUAAUGGUAACGCGUCUCCCUCCUAAGGAGAAGAUUGCGGGUUCGAGUCCCGUAAGGAGCG [G1A G6U C46U C66A A70G], the “yeast fitness (ln)” value falls from -0.0534 to -0.225.

Compared with ACUCCGUUGGCGUAAUGGUAACGCGUCUCCCUCCUAAGGAGACGACUGCGGGUUCGAGUCCCGUACGGAGCG [G1A U2C A43C A70G], ACUCCGUUGGCGUAAUGGUAACGCGUCUCCCUCCUAAGGAGACGACUGCGGGUUCGAGUCCCGUACGGAUCG [G1A U2C A43C A70U] is lower in “yeast fitness (ln)” value: -0.0553 for the first, -0.108 for the second.

First: AUUCCUUUGGCGUAAUGGUAACGCGUCUCCCUCCUAAGGAGAAGACUGCGGGUUCGAGUCCCGUAUGGGGCG [G1A G6U C66U A69G A70G]
Second: AUUCCUUUGGCGUAAUGGUAACGCGUCUCCCUCCUAAGGAGAAGACUGCGGGUUCGAGUCCCGUAUGGGUCG [G1A G6U C66U A69G A70U]
The “yeast fitness (ln)” value of the first is lower: -0.288 for the first, -0.284 for the second.

In the case of AUUCCUUUGGCGUAAUGGUAACGCGUCUCCCUCCUAAGGAGAAGACUGCGGGUUCGAGUCCCGUAAGGAAUG [G1A G6U C66A C71U], the “yeast fitness (ln)” value is reported as 0.00231.
